# Measured values gathered from unrelated publications.
# Lines come from different studies, so protocols differ.
# Cell line: HCT-15
# Effect on: cell growth or viability
Compound,test,setting,endpoint,value
O=C(O)CCCc1ccccc1,MTT,72 h,IC50,> 50 µM
Cc1cc(C)n(C(=S)[S][Au][PH](CCCCCC[PH]([Au][S]C(=S)n2nc(C)cc2C)(c2ccccc2)c2ccccc2)(c2ccccc2)c2ccccc2)n1,,,GI50,1120 nM
[Se]=c1n(C23CC4CC(CC(C4)C2)C3)ccn1C12CC3CC(CC(C3)C1)C2,MTT,72 h,IC50,8.3 µM
COc1cccc(Oc2ccccc2NC(=O)CNC(=O)c2cccc3ccccc23)c1,SRB,48 h,GI50,129 nM
COc1ccc(C(=O)/C=C/c2ccc3c(c2)OCCO3)cc1S(N)(=O)=O,SRB,10 µM,inhibition,58%
Cc1c(C)n(-c2c(C(C)C)cccc2C(C)C)c(=[Se])n1-c1c(C(C)C)cccc1C(C)C,MTT,72 h,IC50,16.2 µM
COc1cc(Nc2nccc(-c3cnn4nc(OC)ccc34)n2)cc(C(F)(F)F)c1,ATP luminescence,,IC50,0.36 µM
COc1ccc(C(=O)/C=C/c2cccc(Cl)c2Cl)cc1S(N)(=O)=O,SRB,48 h,GI50,1300 nM
S=C([S][Au-][P+](CCCCCC[P+]([Au-][S]C(=S)n1cccn1)(c1ccccc1)c1ccccc1)(c1ccccc1)c1ccccc1)n1cccn1,,,GI50,2880 nM
CC(C)C[C@H](NC(=O)[C@H](Cc1ccccc1)NC(=O)c1cnccn1)B(O)O,ATP luminescence,,IC50,0.0096 µM
CC(C)c1cccc(C(C)C)c1-n1ccn(-c2c(C(C)C)cccc2C(C)C)c1=[Se],MTT,72 h,IC50,14.8 µM
COc1cccc2c1C(=O)c1c(O)c3c(c(O)c1C2=O)C[C@@](O)(C(=O)CO)C[C@@H]3O[C@H]1C[C@H](N)[C@H](O)[C@H](C)O1,MTT,24 h,IC50,6.6 µM
CC(C)[C@H](N)c1nc2cc(-c3ccncc3F)sc2c(=O)[nH]1,MTT,,IC50,0.301 µM
